Source: ChEMBL document CHEMBL1955790, “One pot synthesis and anticancer activity of dimeric phloroglucinols” (Bioorg Med Chem Lett, 2012)

Legend:
[1] = tested on: PANC-1; experiment: Growth inhibition of human PANC1 cells at 10 uM after 48 hrs by WST-8 assay; assay type: functional; details: PANC-1, 48 h, read-out: GI
Method in brief: (§1)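 ATCC cells kept in DMEM with 10% FBS and antibiotics at 37 °C, 5% CO2. Seeded 5×10^3/well, incubated overnight, then treated with compound for 48 h against a DMSO vehicle control (≤0.1%). CCK-8 (WST-8) reduction by live-cell dehydrogenases read at 450 nm (corrected 650 nm) after 4 h at 37 °C. Viable cells expressed as % of the DMSO control.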

[2] = tested on: ACHN; experiment: Cytotoxicity against human ACHN cells after 48 hrs by WST-8 assay; assay type: functional, cell-based
Method in brief: (§2)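 ATCC cells kept in DMEM with 10% FBS, penicillin/streptomycin at 37 °C, 5% CO2. Seeded 5×10^3/well and left overnight, then exposed to a range of concentrations with DMSO vehicle (≤0.1%) as control. After 48 h, CCK-8 (WST-8) was added for 4 h at 37 °C and A450 read, corrected to 650 nm. Viability is % of DMSO control. IC50 was taken from log cytotoxicity curves.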

[3] = tested on: HCT-116; experiment: Cytotoxicity against human HCT116 cells after 48 hrs by WST-8 assay; assay type: functional, cell-based; details: HCT-116, 48 h; method in brief: as §2
[4] = tested on: NCI-H460; experiment: Growth inhibition of human NCI-H460 cells at 10 uM after 48 hrs by WST-8 assay; assay type: functional; details: NCI-H460, 48 h, read-out: GI; method in brief: as §1
[5] = tested on: PANC-1; experiment: Cytotoxicity against human PANC1 cells after 48 hrs by WST-8 assay; assay type: functional, cell-based; details: PANC-1, 48 h; method in brief: as §2
[6] = tested on: ACHN; experiment: Growth inhibition of human ACHN cells at 10 uM after 48 hrs by WST-8 assay; assay type: functional; details: read-out: GI; method in brief: as §1
[7] = tested on: Calu-1; experiment: Cytotoxicity against human Calu1 cells after 48 hrs by WST-8 assay; assay type: functional, cell-based; details: Calu-1, 48 h; method in brief: as §2
[8] = tested on: HCT-116; experiment: Growth inhibition of human HCT116 cells at 10 uM after 48 hrs by WST-8 assay; assay type: functional; details: HCT-116, 48 h, read-out: GI; method in brief: as §1
[9] = tested on: NCI-H460; experiment: Cytotoxicity against human NCI-H460 cells after 48 hrs by WST-8 assay; assay type: functional, cell-based; details: NCI-H460, 48 h; method in brief: as §2
[10] = tested on: MCF-10A; experiment: Cytotoxicity against human MCF10A cells after 48 hrs by WST-8 assay; assay type: cell-based; method in brief: as §2
[11] = tested on: Calu-1; experiment: Growth inhibition of human Calu1 cells at 10 uM after 48 hrs by WST-8 assay; assay type: functional; details: Calu-1, 48 h, read-out: GI; method in brief: as §1
[12] = tested on: HCT-116; experiment: Growth inhibition of human HCT116 cells at 500 nM after 48 hrs by WST-8 assay; assay type: functional; details: HCT-116, 48 h, read-out: GI; method in brief: as §1
[13] = tested on: ACHN; experiment: Growth inhibition of human ACHN cells at 500 nM after 48 hrs by WST-8 assay; assay type: functional; details: read-out: GI; method in brief: as §1
[14] = tested on: PANC-1; experiment: Growth inhibition of human PANC1 cells at 500 nM after 48 hrs by WST-8 assay; assay type: functional; details: PANC-1, 48 h, read-out: GI; method in brief: as §1
[15] = tested on: NCI-H460; experiment: Growth inhibition of human NCI-H460 cells at 500 nM after 48 hrs by WST-8 assay; assay type: functional; details: NCI-H460, 48 h, read-out: GI; method in brief: as §1
[16] = tested on: Calu-1; experiment: Growth inhibition of human Calu1 cells at 500 nM after 48 hrs by WST-8 assay; assay type: functional; details: Calu-1, 48 h, read-out: GI; method in brief: as §1

| SMILES | inhibition of growth at 10 µM [1] [%] | IC50 [2] [µM] | IC50 [3] [µM] | inhibition of growth at 10 µM [4] [%] | IC50 [5] [µM] | inhibition of growth at 10 µM [6] [%] | IC50 [7] [µM] | inhibition of growth at 10 µM [8] [%] | IC50 [9] [µM] | IC50 [10] [µM] | inhibition of growth at 10 µM [11] [%] | inhibition of growth at 0.5 µM [12] [%] | inhibition of growth at 0.5 µM [13] [%] | inhibition of growth at 0.5 µM [14] [%] | inhibition of growth at 0.5 µM [15] [%] | inhibition of growth at 0.5 µM [16] [%] |
| --- | --- | --- | --- | --- | --- | --- | --- | --- | --- | --- | --- | --- | --- | --- | --- | --- |
| CC(C)CC(=O)c1c(O)c(C(=O)CC(C)C)c(O)c(C(c2ccc3c(c2)OCO3)c2c(O)c(C(=O)CC(C)C)c(O)c(C(=O)CC(C)C)c2O)c1O | 69 | 6.7 | 7.1 | 63 | 7.2 | 67 | 6.5 | 60 | 6.6 | > 30 | 62 | – | – | – | – | – |
| CC(C)CC(=O)c1c(O)c(C(=O)CC(C)C)c(O)c(C(c2cccs2)c2c(O)c(C(=O)CC(C)C)c(O)c(C(=O)CC(C)C)c2O)c1O | 60 | > 10 | 8.9 | 54 | 8.5 | 50 | 8.9 | 57 | 9.1 | > 30 | 62 | – | – | – | – | – |
| CC(C)CC(=O)c1c(O)c(C=O)c(O)c(C(c2ccc3c(c2)Cc2ccccc2-3)c2c(O)c(C=O)c(O)c(C(=O)CC(C)C)c2O)c1O | 57 | 9.9 | 9.4 | 54 | 9.6 | 50 | 8.8 | 52 | 9.2 | 26.2 | 58 | – | – | – | – | – |
| CC(C)CC(=O)c1c(O)c(C(=O)CC(C)C)c(O)c(C(c2cc3ccccc3s2)c2c(O)c(C(=O)CC(C)C)c(O)c(C(=O)CC(C)C)c2O)c1O | 59 | 9.9 | 9.8 | 54 | 9.8 | 54 | 9.5 | 65 | 9.7 | > 30 | 54 | – | – | – | – | – |
| CC(C)CC(=O)c1c(O)c(C=O)c(O)c(C(c2cccnc2)c2c(O)c(C=O)c(O)c(C(=O)CC(C)C)c2O)c1O | 67 | 5.7 | 5.5 | 68 | 6.1 | 71 | 6.3 | 69 | 5.8 | > 30 | 66 | – | – | – | – | – |
| Nc1ccn([C@@H]2O[C@H](CO)[C@@H](O)C2(F)F)c(=O)n1 [GEMCITABINE] | – | 0.48 | 0.32 | – | 0.11 | – | 0.52 | – | 0.23 | > 10 | – | 86 | 77 | 83 | 81 | 74 |
